Measurements from ChEMBL document CHEMBL1152185, “Synthesis of a novel 6,14-epoxymorphinan derivative and its pharmacology” (Bioorg Med Chem Lett, 2008).
Activity calls are given as the source filed them. No cut-off for these calls is given here.

Experiments:
[1] = molecular target: Delta-type opioid receptor (Mus musculus, UniProt P32300); assay: Displacement of [3H]DPDPE from delta opioid receptor in mouse whole brain without cerebellum
In short: (§1)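 Competition binding on mouse whole-brain membranes, using [³H]DAMGO for mu and [³H]DPDPE for delta. % specific binding was plotted against log concentration, and IC50 was derived from the curve.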

[2] = molecular target: Kappa-type opioid receptor (Cavia porcellus, UniProt P41144); assay: Displacement of [3H]U69,593 from kappa opioid receptor in guinea pig cerebellum; format: tissue-based
Mu-type opioid receptor = Mu-type opioid receptor (Mus musculus, UniProt P42866); assay: Displacement of [3H]DAMGO from mu opioid receptor in mouse whole brain without cerebellum; in short: as §1
Mus musculus [3] = assay: Antinociceptive activity in mouse assessed as inhibition of analgesia at 10 mg/kg, sc pretreated with 3 mg/kg, sc NTI for 24 hrs by hotplate test; format: functional, organism-based
In short: (§2)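 Mouse hot-plate and tail-flick antinociception after agonist 10 mg/kg sc. Pretreatment was saline, b-FNA 20 mg/kg sc or NTI 3 mg/kg sc, given at 24 h or 30 min before agonist. Data are mean with SEM of 6–8 trials.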

Mus musculus [4] = assay: Antinociceptive activity in mouse assessed as inhibition of analgesia at 10 mg/kg, sc pretreated with 3 mg/kg, sc NTI for 24 hrs by tail-flick test; format: functional, organism-based; in short: as §2
Mus musculus [5] = assay: Antinociceptive activity in mouse at 10 mg/kg, sc by hotplate test; format: functional, organism-based; parameters: dose 10 mg/kg
In short: (§3)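 Mice were given agonist 10 mg/kg sc, and antinociception was read in the hot-plate and tail-flick tests. Pretreatment was saline or nor-BNI (5 or 20 mg/kg sc) 24 h before agonist. Data are mean with SEM, n = 6–8, compared with the saline–agonist group.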

Mus musculus [6] = assay: Antinociceptive activity in mouse assessed as inhibition of analgesia at 10 mg/kg, sc pretreated with 20 mg/kg, sc nor-BNI for 24 hrs by hotplate test; format: functional, organism-based; in short: as §3
[7] = molecular target: Kappa-type opioid receptor (Mus musculus) (UniProt P33534); assay: Agonist activity at kappa opioid receptor-mediated G-protein activation in mouse whole brain membrane without cerebellum at 10 uM by [35S]GTPgammaS binding assay in presence of nor-BNI; format: functional, cell membranes
In short: (§4)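 Mouse whole-brain membranes (cerebellum removed) incubated with [³⁵S]GTPγS and GDP plus agonist at 10^-5 M, alone or together with nor-BNI or b-FNA (levels not given). The read-out is % stimulation of [³⁵S]GTPγS binding.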

Mus musculus [8] = assay: Antinociceptive activity in mouse assessed as inhibition of analgesia at 10 mg/kg, sc pretreated with 20 mg/kg, sc beta-funaltrexamine for 24 hrs by hotplate test; format: functional, organism-based; in short: as §2
[9] = molecular target: Kappa-type opioid receptor (Mus musculus) (UniProt P33534); assay: Agonist activity at kappa opioid receptor-mediated G-protein activation in mouse whole brain membrane without cerebellum at 10 uM by [35S]GTPgammaS binding assay; format: functional, cell membranes; in short: as §4
Mus musculus [10] = assay: Antinociceptive activity in mouse assessed as inhibition of analgesia at 10 mg/kg, sc pretreated with 20 mg/kg, sc nor-BNI for 24 hrs by tail-flick test; format: functional, organism-based; in short: as §3
[11] = molecular target: Kappa-type opioid receptor (Mus musculus) (UniProt P33534); assay: Agonist activity at kappa opioid receptor-mediated G-protein activation in mouse whole brain membrane without cerebellum at 10 uM by [35S]GTPgammaS binding assay in presence of beta-funaltrexamine; format: functional, cell membranes; in short: as §4
Mus musculus [12] = assay: Antinociceptive activity in mouse assessed as inhibition of analgesia at 10 mg/kg, sc pretreated with 20 mg/kg, sc beta-funaltrexamine for 24 hrs by tail-flick test; format: functional, organism-based; in short: as §2
Mus musculus [13] = assay: Antinociceptive activity in mouse at 10 mg/kg, sc by tail-flick test; format: functional, organism-based; parameters: dose 10 mg/kg; in short: as §3

Sequence of Kappa-type opioid receptor (Mus musculus) (P33534 whole entry): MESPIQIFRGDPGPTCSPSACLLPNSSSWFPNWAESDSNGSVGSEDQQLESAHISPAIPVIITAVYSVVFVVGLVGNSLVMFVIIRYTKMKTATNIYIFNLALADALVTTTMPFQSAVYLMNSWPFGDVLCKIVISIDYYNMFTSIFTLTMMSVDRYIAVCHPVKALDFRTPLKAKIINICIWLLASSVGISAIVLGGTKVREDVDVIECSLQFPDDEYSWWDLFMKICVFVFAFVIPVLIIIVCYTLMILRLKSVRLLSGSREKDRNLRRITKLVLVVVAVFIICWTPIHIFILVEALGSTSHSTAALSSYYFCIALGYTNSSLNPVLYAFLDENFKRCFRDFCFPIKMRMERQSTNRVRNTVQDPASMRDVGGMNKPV
Sequence of Delta-type opioid receptor (P32300 whole entry): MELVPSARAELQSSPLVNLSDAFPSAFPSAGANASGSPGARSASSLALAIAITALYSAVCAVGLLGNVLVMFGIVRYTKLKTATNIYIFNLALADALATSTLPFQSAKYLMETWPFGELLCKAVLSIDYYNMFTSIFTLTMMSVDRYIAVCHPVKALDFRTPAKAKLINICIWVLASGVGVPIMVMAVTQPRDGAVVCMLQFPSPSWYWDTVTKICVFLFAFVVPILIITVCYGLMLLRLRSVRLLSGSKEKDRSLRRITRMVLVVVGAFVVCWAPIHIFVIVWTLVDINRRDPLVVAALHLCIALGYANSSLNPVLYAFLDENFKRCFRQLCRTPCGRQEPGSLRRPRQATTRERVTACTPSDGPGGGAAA
Sequence of Mu-type opioid receptor (P42866 whole entry): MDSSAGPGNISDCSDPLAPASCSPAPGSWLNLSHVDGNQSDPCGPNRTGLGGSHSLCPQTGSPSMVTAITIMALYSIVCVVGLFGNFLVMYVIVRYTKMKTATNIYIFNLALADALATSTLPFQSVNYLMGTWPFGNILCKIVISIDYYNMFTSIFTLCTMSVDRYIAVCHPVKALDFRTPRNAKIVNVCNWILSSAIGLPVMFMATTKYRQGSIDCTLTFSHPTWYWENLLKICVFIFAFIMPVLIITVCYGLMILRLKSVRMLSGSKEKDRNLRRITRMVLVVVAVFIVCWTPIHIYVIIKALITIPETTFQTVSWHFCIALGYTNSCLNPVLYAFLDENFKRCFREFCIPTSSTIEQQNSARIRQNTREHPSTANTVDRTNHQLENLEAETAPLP
Sequence of Kappa-type opioid receptor (P41144 whole entry): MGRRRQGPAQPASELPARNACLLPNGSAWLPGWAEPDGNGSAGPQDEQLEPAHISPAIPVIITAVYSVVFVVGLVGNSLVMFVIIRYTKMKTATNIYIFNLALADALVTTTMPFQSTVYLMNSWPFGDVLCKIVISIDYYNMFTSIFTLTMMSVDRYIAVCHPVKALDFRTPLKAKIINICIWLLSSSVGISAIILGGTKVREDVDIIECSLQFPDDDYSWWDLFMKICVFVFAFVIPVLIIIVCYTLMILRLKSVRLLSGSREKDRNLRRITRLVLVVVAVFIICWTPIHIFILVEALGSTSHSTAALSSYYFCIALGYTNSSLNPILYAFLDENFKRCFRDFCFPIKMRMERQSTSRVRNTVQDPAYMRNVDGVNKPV

Row | SMILES | Ki [1] [nM] | Ki [2] [nM] | Ki (Mu-type opioid receptor) [nM] | Activity (Mus musculus [3]) | Activity (Mus musculus [4]) | Activity (Mus musculus [5]) | Activity (Mus musculus [6]) | Activity [7] [%] | IC50 [1] [nM] | Activity (Mus musculus [8]) | IC50 (Mu-type opioid receptor) [nM] | Activity [9] [%] | Activity (Mus musculus [10]) | Activity [11] [%] | Activity (Mus musculus [12]) | Activity (Mus musculus [13])
1 | O=C1N(CCc2ccccc2)CO[C@]12CC[C@@]1(O)[C@@H]3Cc4ccc(O)c5c4[C@@]1(CCN3CC1CC1)[C@H]2O5 | 4.82 | 8.66 | 4.54 | – | – | – | – | – | – | – | – | – | – | – | – | –
2 | O=C(NC[C@]12CC[C@@]3(O1)[C@@H]1Cc4ccc(O)cc4[C@@]3(CCN1CC1CC1)C2)c1ccccc1 | – | – | – | inactive | inactive | Active | Active | 10.7 | 2.07 | inactive | 0.288 | 29.8 | Active | 19.2 | inactive | Active
